Laboratory results from ChEMBL document CHEMBL1138087, “Synthesis and evaluation of N-aryl pyrrolidinones as novel anti-HIV-1 agents. Part 1” (Bioorg Med Chem Lett, 2006).

Key:
HEK293 = test: Cytotoxicity against HEK293T cells; type: functional; settings: Homo sapiens
Summary of the method: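 293T cells seeded at 700 cells/well and cultured 24 h at 37 °C under 5% CO₂. Serially diluted compound in DMSO added to uninfected cells, then a further 48 h at 37 °C. Viability read by fluorescence after Alamar Blue (diluted 1:1 in DMEM) and 4 h at room temperature.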

[1] = test system: Human immunodeficiency virus 1; test: Antiviral activity against wild type HIV1 virus; type: functional, organism-based
Summary of the method: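 HEK 293T cells grown in DMEM with 10% FBS and Pen/Strep/Glutamine. Seeded at 700 cells/well, cultured 24 h at 37 °C under 5% CO₂. Serially diluted compound in DMSO added, then 1 h at 37 °C. HIV reporter virus added at MOI about 1.0, cells cultured a further 48 h at 37 °C. Luciferase read-out with Bright-Glo reagent.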

[2] = test system: Human immunodeficiency virus 1; test: Antiviral activity against HIV1 K103N mutant; type: functional, organism-based
Summary of the method: (§1)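 HEK 293T cells grown in DMEM with 10% FBS and Pen/Strep/Glutamine. Cells seeded at 700 cells/well and cultured 24 h at 37 °C under 5% CO₂. Compounds serially diluted in DMSO were added and incubated 1 h at 37 °C. Cells were then infected with HIV reporter virus at MOI ~1.0 and cultured a further 48 h at 37 °C. Read-out was luciferase activity (Bright-Glo).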

[3] = test system: Human immunodeficiency virus 1; test: Antiviral activity against HIV1 L100I mutant; type: functional, organism-based; summary of the method: as §1
[4] = test system: Human immunodeficiency virus 1; test: Selectivity for wild type HIV1 virus over HIV1 L100I mutant; type: functional
[5] = test system: Human immunodeficiency virus 1; test: Antiviral activity against HIV1 Y181C mutant; type: functional, organism-based; summary of the method: as §1
[6] = test system: Human immunodeficiency virus 1; test: Selectivity for wild type HIV1 virus over HIV1 K103N mutant; type: functional
[7] = test system: Human immunodeficiency virus 1; test: Selectivity for wild type HIV1 virus over HIV1 K103N/L100I mutant; type: functional
[8] = test system: Human immunodeficiency virus 1; test: Selectivity for wild type HIV1 virus over HIV1 Y181C mutant; type: functional
[9] = test system: Human immunodeficiency virus 1; test: Antiviral activity against HIV1 K103N/L100I mutant; type: functional, organism-based; summary of the method: as §1

Structure (SMILES)	CC50 (HEK293)	EC50 [1]	other results
COc1ccc([C@H]2CC(=O)N(c3cccc(N)c3C)C2)cc1OC1CCCC1	> 10000 nM	> 10000 nM	–
COc1ccc([C@H]2CC(=O)N(c3ccc(S(C)(=O)=O)cc3)C2)cc1OC1CCCC1	> 10000 nM	180 nM	–
COc1ccc([C@H]2CC(=O)N(c3cccc(NS(=O)(=O)c4cc(C)ccc4OC)c3)C2)cc1OC1CCCC1	> 10000 nM	33 nM	EC50 [2]: 172 nM; EC50 [3]: 23 nM; Selectivity ratio [4]: 0.7; EC50 [5]: 507 nM; Selectivity ratio [6]: 5.2; Selectivity ratio [7]: 1; Selectivity ratio [8]: 15
COc1ccc([C@H]2CC(=O)N(c3cccc(NS(=O)(=O)c4ccc(F)cc4)c3)C2)cc1OC1CCCC1	> 10000 nM	102 nM	–
COc1ccc([C@H]2CC(=O)N(c3cccc(NS(=O)(=O)c4ccccc4F)c3)C2)cc1OC1CCCC1	> 10000 nM	64 nM	EC50 [2]: 269 nM; EC50 [3]: 34 nM; Selectivity ratio [4]: 0.53; EC50 [5]: 1500 nM; Selectivity ratio [6]: 4.2; Selectivity ratio [7]: 0.64; Selectivity ratio [8]: 21; EC50 [9]: 41 nM
COc1ccc([C@H]2CC(=O)N(c3cccc(NC(=O)C(=O)c4cccs4)c3)C2)cc1OC1CCCC1	> 10000 nM	502 nM	–
COc1ccc([C@H]2CC(=O)N(c3cccc(NS(=O)(=O)c4cc(Br)c(Cl)s4)c3)C2)cc1OC1CCCC1	> 10000 nM	46 nM	EC50 [2]: 542 nM; EC50 [3]: 39 nM; Selectivity ratio [4]: 0.84; EC50 [5]: 753 nM; Selectivity ratio [6]: 12; Selectivity ratio [7]: 2; Selectivity ratio [8]: 16; EC50 [9]: 95 nM
COc1ccc([C@H]2CC(=O)N(c3ccccc3C(F)(F)F)C2)cc1OC1CCCC1	> 10000 nM	> 10000 nM	–
COc1ccc([C@H]2CC(=O)N(Cc3cccc([N+](=O)[O-])c3)C2)cc1OC1CCCC1	> 10000 nM	> 10000 nM	–
COc1ccc(OC)c(S(=O)(=O)Nc2cccc(N3C[C@@H](c4ccc(OC)c(OC5CCCC5)c4)CC3=O)c2)c1	7590 nM	104 nM	–
COc1ccc([C@H]2CC(=O)N(c3cccc(NS(=O)(=O)c4cccc(F)c4)c3)C2)cc1OC1CCCC1	> 10000 nM	43 nM	EC50 [2]: 261 nM; EC50 [3]: 20 nM; Selectivity ratio [4]: 0.46; EC50 [5]: 684 nM; Selectivity ratio [6]: 6; Selectivity ratio [7]: 0.6; Selectivity ratio [8]: 16; EC50 [9]: 26 nM
COc1ccc([C@H]2CC(=O)N(c3cccc(NS(=O)(=O)c4cccc(Cl)c4C)c3)C2)cc1OC1CCCC1	> 10000 nM	20 nM	EC50 [2]: 162 nM; EC50 [3]: 8 nM; Selectivity ratio [4]: 0.4; EC50 [5]: 389 nM; Selectivity ratio [6]: 8.1; Selectivity ratio [7]: 0.5; Selectivity ratio [8]: 19; EC50 [9]: 10 nM
COc1ccc([C@H]2CC(=O)N(Cc3cccc(N)c3)C2)cc1OC1CCCC1	> 10000 nM	> 10000 nM	–
COc1ccc([C@H]2CC(=O)N(c3cccc(NS(=O)(=O)c4cccc(C)c4)c3)C2)cc1OC1CCCC1	> 10000 nM	46 nM	EC50 [2]: 158 nM; EC50 [3]: 14 nM; Selectivity ratio [4]: 0.3; EC50 [5]: 284 nM; Selectivity ratio [6]: 3.4; Selectivity ratio [7]: 0.41; Selectivity ratio [8]: 6.2; EC50 [9]: 19 nM
COc1ccc([C@H]2CC(=O)N(c3cccc(NS(=O)(=O)c4c(F)cccc4F)c3)C2)cc1OC1CCCC1	> 10000 nM	48 nM	EC50 [2]: 451 nM; EC50 [3]: 68 nM; Selectivity ratio [4]: 1.4; EC50 [5]: 1300 nM; Selectivity ratio [6]: 9.4; Selectivity ratio [7]: 1; Selectivity ratio [8]: 27; EC50 [9]: 52 nM
COc1ccc([C@H]2CC(=O)N(c3ccc(C)cc3)C2)cc1OC1CCCC1	> 10000 nM	3260 nM	–
COc1ccc([C@H]2CC(=O)N(c3cc(N)cc(N)c3)C2)cc1OC1CCCC1	> 10000 nM	> 10000 nM	–
COc1cccc(C(=O)C(=O)Nc2cccc(N3C[C@@H](c4ccc(OC)c(OC5CCCC5)c4)CC3=O)c2)c1	> 10000 nM	502 nM	–
COc1ccc([C@H]2CC(=O)N(c3ccccc3N)C2)cc1OC1CCCC1	> 10000 nM	> 10000 nM	–
COc1ccc([C@H]2CC(=O)N(c3cccc(C#N)c3)C2)cc1OC1CCCC1	> 10000 nM	520 nM	–
COc1ccc([C@H]2CC(=O)N(C(C)=O)C2)cc1OC1CCCC1	> 10000 nM	> 10000 nM	–
COc1ccc([C@H]2CC(=O)N(c3ccncc3)C2)cc1OC1CCCC1	> 10000 nM	110 nM	–
COc1ccc([C@H]2CC(=O)N(c3cccc(NS(=O)(=O)c4cccc(Cl)c4)c3)C2)cc1OC1CCCC1	> 10000 nM	25 nM	EC50 [2]: 689 nM; EC50 [3]: 40 nM; Selectivity ratio [4]: 1.6; EC50 [5]: 2320 nM; Selectivity ratio [6]: 27; Selectivity ratio [7]: 2.2; Selectivity ratio [8]: 93; EC50 [9]: 56 nM
CCCCNc1cccc(N2C[C@@H](c3ccc(OC)c(OC4CCCC4)c3)CC2=O)c1	> 10000 nM	6960 nM	–
COc1ccc([C@H]2CC(=O)N(c3ccccc3C)C2)cc1OC1CCCC1	> 10000 nM	> 10000 nM	–
COc1ccc([C@H]2CC(=O)N(C(=O)c3ccccc3)C2)cc1OC1CCCC1	> 10000 nM	> 10000 nM	–
COc1ccc([C@H]2CC(=O)N(c3cccnc3)C2)cc1OC1CCCC1	> 10000 nM	2370 nM	–

Structure (SMILES)	CC50 (HEK293)	EC50 [1]	other results
COc1ccc([C@H]2CC(=O)N(c3ccccc3)C2)cc1OC1CCCC1	> 10000 nM	2280 nM	–
COc1ccc([C@H]2CC(=O)N(c3cccc(NCC4CCOC4)c3)C2)cc1OC1CCCC1 (stereo partly specified)	> 10000 nM	1020 nM	–
COc1ccc([C@H]2CC(=O)N(c3ccccn3)C2)cc1OC1CCCC1	> 10000 nM	2630 nM	–
COc1ccc([C@H]2CC(=O)N(c3cccc(N(C)C)c3)C2)cc1OC1CCCC1	> 10000 nM	4710 nM	–
COc1ccc([C@H]2CC(=O)N(c3ccc(N)cc3)C2)cc1OC1CCCC1	> 10000 nM	1860 nM	–
COc1ccc([C@H]2CC(=O)N(Cc3cccc(C#N)c3)C2)cc1OC1CCCC1	> 10000 nM	> 10000 nM	–
COc1ccc([C@H]2CC(=O)N(c3cccc(NC(=O)C(C)=O)c3)C2)cc1OC1CCCC1	> 10000 nM	5790 nM	–
COc1ccc([C@H]2CC(=O)N(c3ccc(C#N)cc3)C2)cc1OC1CCCC1	> 10000 nM	660 nM	–
COc1ccc([C@H]2CC(=O)N(c3cccc(C)c3)C2)cc1OC1CCCC1	> 10000 nM	419 nM	–
COc1ccc([C@H]2CC(=O)N(c3cccc(C(F)(F)F)c3)C2)cc1OC1CCCC1	> 10000 nM	2950 nM	–
COc1ccc([C@H]2CC(=O)N(c3cccc(S(C)(=O)=O)c3)C2)cc1OC1CCCC1	> 10000 nM	> 10000 nM	–
COc1ccc([C@H]2CC(=O)N(c3cccc(NCCCc4ccccc4)c3)C2)cc1OC1CCCC1	> 10000 nM	7900 nM	–
COc1ccc([C@H]2CC(=O)N(c3ccccc3C#N)C2)cc1OC1CCCC1	> 10000 nM	> 10000 nM	–
COc1ccc([C@H]2CC(=O)N(c3ccc(C(F)(F)F)cc3)C2)cc1OC1CCCC1	> 10000 nM	3620 nM	–
COc1ccc([C@H]2CC(=O)N(c3cccc(NS(=O)(=O)c4cccc(OC(F)(F)F)c4)c3)C2)cc1OC1CCCC1	> 10000 nM	800 nM	–
COc1ccc([C@H]2CC(=O)N(c3cccc(NCc4ccoc4)c3)C2)cc1OC1CCCC1	> 10000 nM	1960 nM	–
COc1ccc(S(=O)(=O)Nc2cccc(N3C[C@@H](c4ccc(OC)c(OC5CCCC5)c4)CC3=O)c2)cc1	> 10000 nM	256 nM	–
COc1ccc([C@H]2CC(=O)N(c3cccc(O)c3)C2)cc1OC1CCCC1	> 10000 nM	1780 nM	–
COc1ccc([C@@H]2CNC(=O)C2)cc1OC1CCCC1 [(-)-ROLIPRAM]	> 10000 nM	> 10000 nM	–
COc1ccc([C@H]2CC(=O)N(c3cccc(NS(=O)(=O)c4c(Br)nn(C)c4Cl)c3)C2)cc1OC1CCCC1	> 10000 nM	53 nM	–
COc1ccc([C@H]2CC(=O)N(c3cccc(NC(=O)C(=O)c4cccc(N(C)C)c4)c3)C2)cc1OC1CCCC1	> 10000 nM	124 nM	–
COc1ccc([C@H]2CC(=O)N(c3cc(N)cc(F)c3)C2)cc1OC1CCCC1	> 10000 nM	80 nM	–
COc1ccc([C@H]2CC(=O)N(c3ccc([S+](C)[O-])cc3)C2)cc1OC1CCCC1 (stereo partly specified)	7510 nM	40 nM	–
O=C1Nc2ccc(Cl)cc2[C@@](C#CC2CC2)(C(F)(F)F)O1 [EFAVIRENZ]	–	–	EC50 [2]: 32 nM; EC50 [3]: 10 nM; EC50 [5]: 1 nM; EC50 [9]: 2530 nM
COc1ccc([C@H]2CC(=O)N(c3cccc([S+](C)[O-])c3)C2)cc1OC1CCCC1 (stereo partly specified)	> 10000 nM	> 10000 nM	–
COc1ccc([C@H]2CC(=O)N(c3ccc(C)c(N)c3)C2)cc1OC1CCCC1	> 10000 nM	196 nM	–
